Measurements reported in ChEMBL document CHEMBL2086239, “Synthesis and biological evaluation of combretastatin-amidobenzothiazole conjugates as potential anticancer agents” (Eur J Med Chem, 2012).
Calls of active or inactive are those of the source. The rule behind the calls is not given here.

Legend:
Type in all cases: functional
COLO 205 [1] = test: Cytotoxicity against human COLO205 cells after 48 hrs assessed as inhibition of cell growth at 10 uM after 48 hrs by SRB assay relative to control; details: COLO 205, 48 h, read-out: GI
Procedure, shortened: (§1)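 SRB protein assay in DMEM with 10% FBS at 37 °C, 5% CO2, 100% relative humidity. Cells seeded in 96-well plates, incubated 24 h, then exposed to drug at 10 µM for 48 h and processed per standard protocol. Absorbance read at 560 nm; growth percentage calculated for test wells relative to control wells.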

THP-1 = test: Cytotoxicity against human THP1 cells after 48 hrs assessed as inhibition of cell growth at 10 uM after 48 hrs by SRB assay relative to control; procedure, shortened: as §1
IMR-32 = test: Cytotoxicity against human IMR32 cells after 48 hrs assessed as inhibition of cell growth at 10 uM after 48 hrs by SRB assay relative to control; details: IMR-32, 48 h, read-out: GI; procedure, shortened: as §1
CCRF-CEM = test: Growth inhibition of human CCRF-CEM cells after 48 hrs by SRB assay
Procedure, shortened: (§2)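 NCI 60-cell-line screen: after preliminary screening, tested at five dose concentrations on 59 human tumour lines covering leukemia, lung, colon, CNS, melanoma, ovarian, renal, prostate and breast.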

RPMI-8226 = test: Growth inhibition of human RPMI8226 cells after 48 hrs by SRB assay; details: RPMI-8226, 48 h; procedure, shortened: as §2
SR = test: Growth inhibition of human SR cells after 48 hrs by SRB assay
Procedure, shortened: (§3)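 NCI 60-cell-line panel, five-dose testing after preliminary screen; sulforhodamine B protein assay in DMEM with 10% FBS, 37 °C, 5% CO2, 100% humidity. Cells seeded and incubated 24 h before compound addition, then exposed 48 h. Absorbance read at 560 nm; growth percentage relative to control wells; GI50 taken as concentration giving 50% growth inhibition.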

A549 = test: Growth inhibition of human A549 cells after 48 hrs by SRB assay; details: A549, 48 h; procedure, shortened: as §2
EKVX = test: Growth inhibition of human EKVX cells after 48 hrs by SRB assay; procedure, shortened: as §2
HOP-62 = test: Growth inhibition of human HOP62 cells after 48 hrs by SRB assay; details: HOP-62, 48 h; procedure, shortened: as §2
HOP-92 = test: Growth inhibition of human HOP92 cells after 48 hrs by SRB assay; details: HOP-92, 48 h; procedure, shortened: as §2
NCI-H226 = test: Growth inhibition of human NCI-H226 cells after 48 hrs by SRB assay; details: NCI-H226, 48 h; procedure, shortened: as §2
NCI-H322M = test: Growth inhibition of human NCI-H322M cells after 48 hrs by SRB assay; procedure, shortened: as §2
COLO 205 [2] = test: Growth inhibition of human COLO205 cells after 48 hrs by SRB assay; details: COLO 205, 48 h; procedure, shortened: as §2
HCC 2998 = test: Growth inhibition of human HCC2998 cells after 48 hrs by SRB assay; details: HCC 2998, 48 h; procedure, shortened: as §2
HT-29 = test: Growth inhibition of human HT-29 cells after 48 hrs by SRB assay; details: HT-29, 48 h; procedure, shortened: as §2
KM12 = test: Growth inhibition of human KM12 cells after 48 hrs by SRB assay; details: KM12, 48 h; procedure, shortened: as §2
SF-268 = test: Growth inhibition of human SF268 cells after 48 hrs by SRB assay; details: SF-268, 48 h; procedure, shortened: as §2
SF-295 = test: Growth inhibition of human SF295 cells after 48 hrs by SRB assay; details: SF-295, 48 h; procedure, shortened: as §3
SF-539 = test: Growth inhibition of human SF539 cells after 48 hrs by SRB assay; details: SF-539, 48 h; procedure, shortened: as §3
SNB-19 = test: Growth inhibition of human SNB19 cells after 48 hrs by SRB assay; details: SNB-19, 48 h; procedure, shortened: as §3
U-251 = test: Growth inhibition of human U251cells after 48 hrs by SRB assay; details: U-251, 48 h; procedure, shortened: as §3
M14 = test: Growth inhibition of human M14 cells after 48 hrs by SRB assay; details: M14, 48 h; procedure, shortened: as §2
MDA-MB-435 = test: Growth inhibition of human MDA-MB-435 cells after 48 hrs by SRB assay; details: MDA-MB-435, 48 h; procedure, shortened: as §2
SK-MEL-28 = test: Growth inhibition of human SK-MEL-28 cells after 48 hrs by SRB assay; details: SK-MEL-28, 48 h; procedure, shortened: as §3
UACC-257 = test: Growth inhibition of human UACC257 cells after 48 hrs by SRB assay; details: UACC-257, 48 h; procedure, shortened: as §3
UACC-62 = test: Growth inhibition of human UACC62 cells after 48 hrs by SRB assay; details: UACC-62, 48 h; procedure, shortened: as §3
IGROV-1 = test: Growth inhibition of human IGROV1 cells after 48 hrs by SRB assay; details: IGROV-1, 48 h; procedure, shortened: as §2
OVCAR-4 = test: Growth inhibition of human OVCAR4 cells after 48 hrs by SRB assay; details: OVCAR-4, 48 h; procedure, shortened: as §2
SK-OV-3 = test: Growth inhibition of human SKOV3 cells after 48 hrs by SRB assay; details: SK-OV-3, 48 h; procedure, shortened: as §3
ACHN = test: Growth inhibition of human ACHN cells after 48 hrs by SRB assay; procedure, shortened: as §2
CAKI-1 = test: Growth inhibition of human Caki1 cells after 48 hrs by SRB assay; details: CAKI-1, 48 h; procedure, shortened: as §2
RXF 393 = test: Growth inhibition of human RXF393 cells after 48 hrs by SRB assay; details: RXF 393, 48 h; procedure, shortened: as §2
SN12C = test: Growth inhibition of human SN12C cells after 48 hrs by SRB assay; procedure, shortened: as §3
TK-10 = test: Growth inhibition of human TK10 cells after 48 hrs by SRB assay; details: TK-10, 48 h; procedure, shortened: as §3
UO-31 = test: Growth inhibition of human UO31 cells after 48 hrs by SRB assay; details: UO-31, 48 h; procedure, shortened: as §3
PC-3 = test: Growth inhibition of human PC3 cells after 48 hrs by SRB assay; details: PC-3, 48 h; procedure, shortened: as §2
DU-145 = test: Growth inhibition of human DU145 cells after 48 hrs by SRB assay; details: DU-145, 48 h; procedure, shortened: as §2
BT-549 = test: Growth inhibition of human BT549 cells after 48 hrs by SRB assay; details: BT-549, 48 h; procedure, shortened: as §2
T47D = test: Growth inhibition of human T47D cells after 48 hrs by SRB assay; procedure, shortened: as §3
MDA-MB-468 = test: Growth inhibition of human MDA-MB-468 cells after 48 hrs by SRB assay; details: MDA-MB-468, 48 h; procedure, shortened: as §2
MCF7 [3] = test: Cell cycle arrest in human MCF7 cells assessed as accumulation at G1 phase at 4 uM after 24 hrs by FACS analysis (reference value: 58.33%)
MCF7 [4] = test: Cell cycle arrest in human MCF7 cells assessed as accumulation at S phase at 4 uM after 24 hrs by FACS analysis (reference value: 6.79%)
MCF7 [5] = test: Cell cycle arrest in human MCF7 cells assessed as accumulation at G2/M phase at 4 uM after 24 hrs by FACS analysis (reference value: 34.88%)

## COc1ccc(/C=C\c2cc(OC)c(OC)c(OC)c2)cc1OCC(=O)Nc1nc2ccc(C(F)(F)F)cc2s1
COLO 205 [1]
  inhibition of growth at 10 µM: 25%
THP-1; THP-1, 48 h, read-out: GI
  inhibition of growth at 10 µM: 29%
IMR-32
  inhibition of growth at 10 µM: 23%
CCRF-CEM
  GI50: 4270 nM
RPMI-8226
  GI50: 5480 nM
SR
  GI50: 3350 nM
A549
  GI50: 4460 nM
EKVX
  GI50: 6250 nM
HOP-62
  GI50: 5220 nM
HOP-92
  GI50: 2880 nM
NCI-H226
  GI50: 3170 nM
NCI-H322M
  GI50: 5380 nM
COLO 205 [2]
  GI50: 17100 nM
HCC 2998
  GI50: 4230 nM
HT-29
  GI50: 14900 nM
KM12
  GI50: 3140 nM
SF-268
  GI50: 3850 nM
SF-295
  GI50: 3360 nM
SF-539
  GI50: 2660 nM
SNB-19
  GI50: 5030 nM
U-251
  GI50: 3670 nM
M14
  GI50: 3580 nM
MDA-MB-435
  GI50: 1840 nM
SK-MEL-28
  GI50: 3000 nM
UACC-257
  GI50: 40000 nM
UACC-62
  GI50: 3900 nM
IGROV-1
  GI50: 4480 nM
OVCAR-4
  GI50: 4660 nM
SK-OV-3
  GI50: 3290 nM
ACHN
  GI50: 4820 nM
CAKI-1
  GI50: 3100 nM
RXF 393
  GI50: 2270 nM
SN12C
  GI50: 4430 nM
TK-10
  GI50: 7030 nM
UO-31
  GI50: 3590 nM
PC-3
  GI50: 4320 nM
DU-145
  GI50: 2510 nM
BT-549
  GI50: 5230 nM
T47D
  GI50: 4790 nM
MDA-MB-468
  GI50: 2160 nM
MCF7 [3]
  Activity: 55.82%
MCF7 [4]
  Activity: 7.15%
MCF7 [5]
  Activity: 37.02%

## COc1ccc(/C=C\c2cc(OC)c(OC)c(OC)c2)cc1OCC(=O)Nc1nc2ccccc2s1
COLO 205 [1]
  inhibition of growth at 10 µM: 60%
THP-1
  growth inhibition (GI): inactive
IMR-32
  inhibition of growth at 10 µM: 91%
CCRF-CEM
  GI50: 78 nM
RPMI-8226
  GI50: 150 nM
SR
  GI50: 37 nM
A549
  GI50: 340 nM
EKVX
  GI50: 38 nM
HOP-92
  GI50: 39 nM
NCI-H226
  GI50: 270 nM
COLO 205 [2]
  GI50: 2830 nM
HCC 2998
  GI50: 370 nM
HT-29
  GI50: 3160 nM
KM12
  GI50: 58 nM
SF-268
  GI50: 180 nM
SF-295
  GI50: 220 nM
SF-539
  GI50: 45 nM
U-251
  GI50: 48 nM
M14
  GI50: 72 nM
MDA-MB-435
  GI50: 19 nM
UACC-257
  GI50: 11000 nM
UACC-62
  GI50: 63 nM
IGROV-1
  GI50: 210 nM
OVCAR-4
  GI50: 370 nM
SK-OV-3
  GI50: 340 nM
ACHN
  GI50: 93 nM
CAKI-1
  GI50: 410 nM
RXF 393
  GI50: 50 nM
SN12C
  GI50: 370 nM
UO-31
  GI50: 580 nM
PC-3
  GI50: 180 nM
DU-145
  GI50: 100 nM
BT-549
  GI50: 410 nM
T47D
  GI50: 1000 nM
MDA-MB-468
  GI50: 100 nM
MCF7 [3]
  Activity: 25.94%
MCF7 [4]
  Activity: 27.48%
MCF7 [5]
  Activity: 46%
